Data set [1] can be described thus: Half life in human liver microsomes. Format: ADME, microsome. In a few lines:
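Compounds were incubated with human liver microsomes. Half-life = ln(2)/slope, where the slope is ln(% detected) plotted against time, using the mean of at least 3 independent experiments.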

In data set [2] the test system is Chikungunya virus. The data set is described as follows: Antiviral activity against full length Gaussia princeps Gluc-tagged Chikungunya virus IMT infected in HEK293T cells assessed as reduction in virus infection after 24 hrs by Gaussia luciferase reporter gene assay. Format: functional, cell-based. The note with it: HEK-293T. (A reporter such as luciferase makes a cellular process visible.)

Data set [3] can be described thus: Cytotoxicity against HEK293T cells assessed as reduction in cell viability after 24 hrs by CellTiter-Glo luminescent assay. The note with it: human. Format: cell-based, HEK-293T. In a few lines: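 HEK 293T cell viability was measured by CellTiter-Glo luminescence after 24 h exposure to serial dilutions. Data were normalized to untreated cells (100%) and reagent background (0%). CC50, the concentration reducing viability by 50%, came from a five-parameter asymmetric fit.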

Data set [4] in a line: Selectivity index, ratio of CC50 for HEK293T cells to EC50 for full length Gaussia princeps Gluc-tagged Chikungunya virus IMT. Format: toxicity. The note with it: human, read-out: Ratio CC50/EC50.
Data set [5] relates to Chikungunya virus. The data set is described as follows: Antiviral activity against wild type Chikungunya virus IMT infected in HEK293T cells assessed as reduction in virus infection after 24 hrs by FITC immunofluorescence-based single cell quantification high content screening assay. Format: functional. The note with it: HEK-293T.

From ChEMBL document CHEMBL4007509, “Structural Optimizations of Thieno[3,2-b]pyrrole Derivatives for the Development of Metabolically Stable Inhibitors of Chikungunya Virus” (J Med Chem, 2017) come the findings set out here.

By half-life is commonly meant the time needed for the level to fall by half in the phase considered. A high value points to slow loss. For the molecule `CCCNC(=O)C1CCN(C(=O)c2cc3sc(C#N)cc3n2Cc2ccc(OC)cc2)CC1`, in data set [1], the half-life worked out at 11.2 min.
The EC50 is the concentration that produces a half-maximal response. By CC50 is commonly meant the concentration that lowers cell viability or growth by half. As to `CCCNC(=O)C1CCN(C(=O)c2cc3sc(Br)cc3n2Cc2ccc(OC)cc2)CC1`, the EC50 in data set [2] was 3.1 µM. Further, the half-maximal cytotoxic concentration (CC50) at 24 h in data set [3] was greater than 100 µM. For the same molecule, the selectivity ratio in data set [4] is greater than 32. The molecule also returned a half-life in data set [1] of 2.91 min.
The matching figures for `CCCNC(=O)[C@@H]1C[C@H]2CCC[C@@H](C1)[C@@H]2NC(=O)c1cc2sc(Br)cc2n1Cc1ccc(OC)cc1`: 14 µM, greater than 100 µM, greater than 7.1 and 45.1 min.
For `COc1ccc(Cn2c(C(=O)N3CCC(C(=O)NC(C)C)CC3)cc3sc(Br)cc32)cc1`, the 50% effective concentration (EC50) in data set [2] stood at 1.95 µM; in data set [5], 2.47 µM. The CC50 at 24 h in data set [3] was greater than 100 µM. Moreover, in data set [4], the selectivity ratio was greater than 51. The half-life in data set [1] worked out at 3.76 min.
For `CCCNC(=O)C1CC12CN(C(=O)c1cc3sc(Br)cc3n1Cc1ccc(OC)cc1)C2` (centres undefined), the EC50 in data set [2] worked out at 20.2 µM. Moreover, the half-maximal cytotoxic concentration (CC50) at 24 h in data set [3] was greater than 100 µM. Moreover, the selectivity ratio in data set [4] is greater than 5. Besides, the half-life in data set [1] was 19.5 min.
For `CCCNC(=O)C1CCN(C(=O)c2cc3cc(Br)ccc3n2Cc2ccc(OC)cc2)CC1`, in data set [2], the concentration giving a half-maximal response (EC50) is greater than 100 µM. The 50% cytotoxic concentration (CC50) at 24 h in data set [3] was greater than 100 µM. In data set [1], this molecule yielded a half-life of 3.94 min.
In the case of `CCCNC(=O)[C@@H]1C[C@H]2CCC[C@@H](C1)[C@@H]2NC(=O)c1cc2sc(-c3ccccc3)nc2n1Cc1ccc(OC)cc1`, the 50% effective concentration (EC50) in data set [2] was 5.32 µM; in data set [5], greater than 25 µM. Moreover, the CC50 at 24 h in data set [3] is greater than 100 µM. For the same molecule, the selectivity ratio in data set [4] is greater than 19. Also, the half-life in data set [1] stood at 27.2 min.
As for `CCCNC(=O)C1CCN(C(=O)c2cc3sccc3n2Cc2ccc(OC)cc2)CC1`, the EC50 in data set [2] came to 7 µM. Moreover, in data set [4], the selectivity ratio came to 2.7. Also, the half-life in data set [1] stood at 10.6 min.
Turning to `CCCNC(=O)C1CCN(C(=O)c2cc3cc(Br)sc3n2Cc2ccc(OC)cc2)CC1`, the half-maximal effective concentration (EC50) in data set [2] was 13.6 µM. The cytotoxic concentration (CC50) at 24 h in data set [3] is greater than 100 µM. Further, the selectivity ratio in data set [4] was greater than 7.3. The molecule also yielded a half-life in data set [1] of 7.61 min.
Take `CCCNC(=O)C1CCN(C(=O)c2cc3ccccc3n2Cc2ccc(OC)cc2)CC1`: the EC50 in data set [2] came to 7.86 µM; in data set [5], 8.26 µM. For the same molecule, the 50% cytotoxic concentration (CC50) at 24 h in data set [3] was found to be 26 µM. The selectivity ratio in data set [4] came to 3.3. In addition, the half-life in data set [1] is 2.66 min.
For `CCCNC(=O)C1CCN(C(=O)c2cc3occc3n2Cc2ccc(OC)cc2)CC1`, in that order: 6 µM, 5.24 µM, 37.2 µM, 6.2 and 2.74 min.
As for `CCCNC(=O)[C@@H]1C[C@H]2CCC[C@@H](C1)[C@@H]2NC(=O)c1cc2scnc2n1Cc1ccc(OC)cc1`, the concentration giving a half-maximal response (EC50) in data set [2] is 11.4 µM. Moreover, the 50% cytotoxic concentration (CC50) at 24 h in data set [3] is greater than 25 µM. In addition, the selectivity ratio in data set [4] is greater than 2.2. For the same molecule, the half-life in data set [1] is 44.6 min.
For `CCCNC(=O)[C@@H]1CCCN1C(=O)c1cc2sc(Br)cc2n1Cc1ccc(OC)cc1`, in that order: 21.2 µM, 72.4 µM, 3.4 and 18.2 min.
Regarding `CCCNC(=O)C1CCN(C(=O)c2cc3ccsc3n2Cc2ccc(OC)cc2)CC1`, the EC50 in data set [2] was 8.86 µM; in data set [5] it was 6.5 µM. Besides, in data set [3], the CC50 at 24 h was 23.4 µM. In addition, the selectivity ratio in data set [4] was determined as 2.6. This molecule also came in with a half-life in data set [1] of 4.08 min.
On to `CCCNC(=O)[C@H]1CC[C@@H](NC(=O)c2cc3sc(Br)cc3n2Cc2ccc(OC)cc2)CC1`, for which the EC50 in data set [2] is greater than 100 µM. In addition, the CC50 at 24 h in data set [3] is greater than 100 µM.
As to `CCCNC(=O)C1CCN(C(=O)c2cc3sc(-c4ccccc4)nc3n2Cc2ccc(OC)cc2)CC1`, the concentration for a half-maximal effect (EC50) in data set [2] was found to be 3.02 µM; in data set [5] it was 5.63 µM. Moreover, the CC50 at 24 h in data set [3] came out at 22.9 µM. Further, the selectivity ratio in data set [4] came to 7.6. In data set [1], this molecule displayed a half-life of 40.8 min.
In the case of `CCCNC(=O)C1CCN(C(=O)c2ccc(Br)n2Cc2ccc(OC)cc2)CC1`, the EC50 in data set [2] worked out at 16.8 µM. The cytotoxic concentration (CC50) at 24 h in data set [3] is greater than 100 µM. Besides, the selectivity ratio in data set [4] is greater than 6. In data set [1], this molecule had a half-life of 7.32 min.
For `CCCNC(=O)C1CCN(C(=O)c2cc3nc(Br)sc3n2Cc2ccc(OC)cc2)CC1`, the results for the EC50 in data set [2] and in data set [5] were 2.22 µM and 3.87 µM, respectively. The CC50 at 24 h in data set [3] was determined as 46.8 µM. In addition, the selectivity ratio in data set [4] was 21. In data set [1], the half-life amounted to 22.1 min.
For `CCCNC(=O)C1CCN(C(=O)c2cc3[nH]ccc3n2Cc2ccc(OC)cc2)CC1`, the EC50 in data set [2] worked out at 11.4 µM. Besides, the CC50 at 24 h in data set [3] was greater than 100 µM. Further, the selectivity ratio in data set [4] was greater than 8.8. Besides, in data set [1], the half-life amounted to 23.1 min.
Regarding `CCCNC(=O)C1CCN(C(=O)c2cc3scnc3n2Cc2ccc(OC)cc2)CC1`, the EC50 is 4.56 µM in data set [2] and 4.72 µM in data set [5]. Also, the half-maximal cytotoxic concentration (CC50) at 24 h in data set [3] worked out at 19.1 µM. The selectivity ratio in data set [4] stood at 4.2. Besides, the half-life in data set [1] came out at 27.7 min.
Turning to `CCCNC(=O)C1CCN(C(=O)c2cc3[nH]cnc3n2Cc2ccc(OC)cc2)CC1`, in data set [2], the EC50 stood at 42.8 µM. For the same molecule, the CC50 at 24 h in data set [3] was greater than 100 µM. Moreover, the selectivity ratio in data set [4] was greater than 2.3. This molecule also showed a half-life in data set [1] of 76.2 min.
For the molecule `CCCNC(=O)[C@H]1CC[C@H](NC(=O)c2cc3sc(Br)cc3n2Cc2ccc(OC)cc2)CC1`, in data set [2], the EC50 stood at 14.3 µM. Besides, the half-maximal cytotoxic concentration (CC50) at 24 h in data set [3] was greater than 100 µM. Further, the selectivity ratio in data set [4] is greater than 7. The same molecule registered a half-life in data set [1] of 3.97 min.
In data set [1], `CCCCC(=O)C1CCN(C(=O)c2cc3sccc3n2Cc2ccc(OC)cc2)CC1` yielded a half-life of 6.3 min.
With `CCCNC(=O)C1CCN(C(=O)c2cc3sc(C)cc3n2Cc2ccc(OC)cc2)CC1`, the half-life in data set [1] is 2.69 min.
`CCCNC(=O)C1CCN(C(=O)c2cccn2Cc2ccc(OC)cc2)CC1`: the EC50 in data set [2] was found to be 25.7 µM. Moreover, the cytotoxic concentration (CC50) at 24 h in data set [3] was greater than 100 µM. For the same molecule, the selectivity ratio in data set [4] was greater than 3.9. Moreover, the half-life in data set [1] was 6.71 min.
In turn, `CCCNC(=O)C1CCN(C(=O)c2cc3sccc3n2Cc2ccc(Cl)cc2)CC1` displayed a half-life in data set [1] of 10.3 min.
On the same count and under the same terms, under `CCCNC(=O)C1CCN(C(=O)c2cc3sc(-c4ccccc4F)cc3n2Cc2ccc(OC)cc2)CC1` stands 35.5 min.
`CCCNC(=O)[C@H]1[C@@H]2CCC[C@H]1CN(C(=O)c1cc3sc(Br)nc3n1Cc1ccc(OC)cc1)C2`: the EC50 in data set [2] is 13.4 µM. In addition, in data set [3], the 50% cytotoxic concentration (CC50) at 24 h came to 57.5 µM. In addition, the selectivity ratio in data set [4] came to 4.3. The same molecule displayed a half-life in data set [1] of 2.89 min.
For `CCCNC(=O)C1CCN(C(=O)c2cc(Br)cn2Cc2ccc(OC)cc2)CC1`, in that order: 21.4 µM, 55 µM, 2.6 and 2.17 min.
In the case of `CCCNC(=O)[C@@H]1[C@@H]2CCC[C@H]1CN(C(=O)c1cc3sc(Br)cc3n1Cc1ccc(OC)cc1)C2`, the EC50 in data set [2] came to 12.6 µM. Also, the CC50 at 24 h in data set [3] is greater than 100 µM. Further, in data set [4], the selectivity ratio was greater than 7.9.
In the case of `CCCNC(=O)C1CN(C(=O)c2cc3sc(Br)cc3n2Cc2ccc(OC)cc2)C1`, the half-maximal effective concentration (EC50) in data set [2] stood at 13.6 µM. Further, the CC50 at 24 h in data set [3] is greater than 100 µM. Also, the selectivity ratio in data set [4] was greater than 7.4. In data set [1], the half-life stood at 7.73 min.
Consider `CCCNC(=O)[C@@H]1C[C@H]2CCC[C@@H](C1)[C@H]2NC(=O)c1cc2sc(Br)cc2n1Cc1ccc(OC)cc1`, for which the 50% effective concentration (EC50) in data set [2] is greater than 100 µM. In addition, in data set [3], the half-maximal cytotoxic concentration (CC50) at 24 h is greater than 100 µM.
